High-throughput results from PubChem.
Rows were chosen to be rich in hits. Some 0.6% of all compounds tested hit in one or more screens of this group.
TNAP inh noacc: inhibitors of human TNAP without phosphate acceptor; P05186; purified TNAP, CDP-star luminescence, 30 min; inhibition, % at 20 µM; actives 0.26% (n = 200,000);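 active means tissue-nonspecific alkaline phosphatase inhibition above about 50% at 20 µM in the single-dose screen, limit read from the data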;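 further: 0% = DMSO negative control and 100% = EDTA positive control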
PMI act hi M6P: PMI (human) activation, high substrate. AID 1216. coupled PMI enzyme assay, resazurin fluorescence, 20 min; active compounds read high; 1 = untreated enzyme, 0 = substrate-free blank. actives 0.34% (n = 190,000). P34949. activation factor at 20 µM;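 active means activation factor of 2 or more at 20 µM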
Target sequence (P34949 whole entry, looked up): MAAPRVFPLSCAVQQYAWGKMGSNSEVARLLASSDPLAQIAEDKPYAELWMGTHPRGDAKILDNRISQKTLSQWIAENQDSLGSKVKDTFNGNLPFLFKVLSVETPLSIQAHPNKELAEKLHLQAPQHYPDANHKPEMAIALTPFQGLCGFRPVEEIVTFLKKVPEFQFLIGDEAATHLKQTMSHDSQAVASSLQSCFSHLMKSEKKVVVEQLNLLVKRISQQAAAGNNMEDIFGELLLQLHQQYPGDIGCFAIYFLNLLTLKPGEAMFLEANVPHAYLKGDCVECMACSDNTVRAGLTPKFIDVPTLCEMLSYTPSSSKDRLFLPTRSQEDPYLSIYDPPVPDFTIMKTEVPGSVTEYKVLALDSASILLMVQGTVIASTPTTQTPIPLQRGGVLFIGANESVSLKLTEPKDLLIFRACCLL
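Test system – human PMI in coupled enzyme assay · Timing – 20 min incubation at room temperature · Detection – Diaphorase-driven resazurin-to-resorufin fluorescence, excitation 544, emission 590 nm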
TNAP act hiacc: TNAP (human) activation, high acceptor; 200,000 tested, under 10 active; activation factor at 20 µM; purified TNAP, CDP-star luminescence, 1 M DEA, 30 min; active compounds read high; 0 = EDTA background, 1 = DMSO-only activity;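 active means activation factor at least 2 at 20 µM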
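Control set: EDTA negative control, DMSO positive control / Assay system: human TNAP / Quantity: TNAP 1/800 final / Evaluation: TNAP activation factor scaled between EDTA and DMSO control wells / Measured by: luminescent substrate turnover signal / Compound dosing: one dose, 20 µM / Times: 30 min enzyme reaction at room temperature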
TNAP inh hiacc: inhibitors of human TNAP at high phosphate acceptor concentration; P05186; AID 1135; purified TNAP, CDP-star luminescence, 1 M DEA; inhibition, % at 20 µM; actives 0.03% (n = 200,000);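 active means over 50% inhibition of tissue-nonspecific alkaline phosphatase at 20 µM in the single-dose screen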;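 further: plate controls were DMSO wells for no effect and EDTA-quenched wells as full inhibition for full effect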
PMI activator: activators of human phosphomannose isomerase. purified human PMI, coupled resazurin fluorescence, 20 min; active compounds read high; 1 = vehicle control, 0 substrate-free wells. actives 0.005% (n = 190,000). activation factor at 20 µM;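 active means activation factor of 2 or more at 20 µM, relative to plate controls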
Numbers without * were called inactive.

What do the screens show for `O=C(CSc1nnnn1-c1ccc(F)cc1)c1ccc(O)c(O)c1`?
TNAP inh noacc: 75.3*; PMI act hi M6P: 1; TNAP act hiacc: 0.9; TNAP inh hiacc: 14.8; PMI activator: 0.7

How did Cc1nc(C/C(=N\N)c2ccc(O)cc2O)cs1 do in these assays?
TNAP inh noacc: -4.3; PMI act hi M6P: 2.3*; TNAP act hiacc: 0.9; TNAP inh hiacc: 5.6; PMI activator: 1.6

What do the screens show for `C/C(=N\Nc1ccc(F)cc1F)c1ccc(F)cc1`?
TNAP inh noacc: -10.4; PMI act hi M6P: 2.4*; TNAP act hiacc: 1; TNAP inh hiacc: -3.6; PMI activator: 1.4

Results for CCOC(=O)c1cc(-c2ccc3c(c2)OCCO3)n[nH]1 ?
TNAP inh noacc: 84.0*; PMI act hi M6P: 1; TNAP act hiacc: 1; TNAP inh hiacc: -3.4; PMI activator: 1

Results for CN(C)c1ccc(/C=N/Nc2ccc(-n3ccnc3)nn2)cc1 ?
TNAP inh noacc: 9.1; PMI act hi M6P: 2.2*; TNAP act hiacc: 0.9; TNAP inh hiacc: 5.2; PMI activator: 1.7

How did CC(C)=CCc1c(O)ccc2c1OC(c1ccc(O)c(O)c1)CC2=O (stereo unspecified) do in these assays?
TNAP inh noacc: 53.7*; PMI act hi M6P: 0.8; TNAP act hiacc: 1; TNAP inh hiacc: -1.5; PMI activator: 0.6

How did COc1ccc(NC(=O)CSc2nc3ccsc3c(=O)n2CCCCCC(=O)O)cc1 do in these assays?
TNAP inh noacc: -10.6; PMI act hi M6P: 1; TNAP act hiacc: 1; TNAP inh hiacc: -2.9; PMI activator: 1.1

How did CC(C)C(C(=O)O)N1CCS(=O)(=O)CC1 (stereo unspecified) do in these assays?
TNAP inh noacc: -11.5; PMI act hi M6P: 1; TNAP act hiacc: 1; TNAP inh hiacc: -3.8; PMI activator: 1.1

What do the screens show for `C/C(=N/Nc1ccc(C(=O)O)cc1)c1ccc(O)c(O)c1O`?
TNAP inh noacc: 6.1; PMI act hi M6P: 1.2; TNAP act hiacc: 0.9; TNAP inh hiacc: 7.5; PMI activator: 0.7

How did O=C(O)c1cc(-c2cccs2)[nH]n1 do in these assays?
TNAP inh noacc: 83.4*; PMI act hi M6P: 1; TNAP act hiacc: 1.1; TNAP inh hiacc: -6.6; PMI activator: 1

What do the screens show for `CCOc1cc(/C=N/Nc2cccc(C(=O)O)c2)ccc1OCC(=O)N1CCCCC1`?
TNAP inh noacc: -3.8; PMI act hi M6P: 2.3*; TNAP act hiacc: 1; TNAP inh hiacc: -1.9; PMI activator: 1.7

How did Cc1cc(CNC(=O)c2cccnc2Cl)c2ccccc2n1 do in these assays?
TNAP inh noacc: -7.0; PMI act hi M6P: 0.9; TNAP act hiacc: 1; TNAP inh hiacc: -2.4; PMI activator: 0.9

Results for Cc1ccc(N2C(=O)c3cccc4cccc(c34)C2=O)cc1 ?
TNAP inh noacc: -3.7; PMI act hi M6P: 1; TNAP act hiacc: 1; TNAP inh hiacc: -3.6; PMI activator: 1

Results for C/C(=C\c1ccccc1)C(=O)NCc1ccco1 ?
TNAP inh noacc: 4.4; PMI act hi M6P: 1; TNAP act hiacc: 1; TNAP inh hiacc: -3.7; PMI activator: 1.1

How did CCOC(=O)c1sc(NC(=O)CSc2n[nH]c(-c3ccc(Cl)cc3Cl)n2)c(C#N)c1C do in these assays?
TNAP inh noacc: 96.4*; PMI act hi M6P: 0.7; TNAP act hiacc: 0.6; TNAP inh hiacc: 36.7; PMI activator: 0.7

How did COc1cc(C(c2c(C)[nH][nH]c2=O)c2c(C)[nH][nH]c2=O)ccc1OS(=O)(=O)c1ccccc1 do in these assays?
TNAP inh noacc: 28.6; PMI act hi M6P: 0.8; TNAP act hiacc: 0.3; TNAP inh hiacc: 71.8*; PMI activator: 0.8

What do the screens show for `N#Cc1cc2cc3c(cc2nc1N1CCOCC1)OCO3`?
TNAP inh noacc: -17.5; PMI act hi M6P: 2.1*; TNAP act hiacc: 1; TNAP inh hiacc: -3.5; PMI activator: 1.7

What do the screens show for `O=C1CCN(N=Nc2cccc(Cl)c2)N1`?
TNAP inh noacc: -4.5; PMI act hi M6P: 2.2*; TNAP act hiacc: 1; TNAP inh hiacc: 3.9; PMI activator: 1.8

How did N#CC(C#N)=C(Nc1ccc(F)cc1)SCc1cccc(F)c1 do in these assays?
TNAP inh noacc: -5.2; PMI act hi M6P: 0.8; TNAP act hiacc: 1; TNAP inh hiacc: -4.6; PMI activator: 0.9

What do the screens show for `Cc1cc(OC(=O)c2ccc(S(=O)(=O)N3CCOCC3)cc2)c([N+](=O)[O-])c(=O)[nH]1`?
TNAP inh noacc: -11.6; PMI act hi M6P: 1.1; TNAP act hiacc: 1; TNAP inh hiacc: -4.4; PMI activator: 1.1

How did CCOC(=O)C1(C)/C(=N/Nc2cccc(Cl)c2)C(=O)C(=O)N1c1ccccc1 (stereo unspecified) do in these assays?
TNAP inh noacc: 16.1; PMI act hi M6P: 2.3*; TNAP act hiacc: 0.9; TNAP inh hiacc: 14.7; PMI activator: 1.4

Results for CCc1cc(/C(Cc2csc(C)n2)=N/O)c(O)cc1O ?
TNAP inh noacc: -6.9; PMI act hi M6P: 0.9; TNAP act hiacc: 1.1; TNAP inh hiacc: -5.1; PMI activator: 0.8

How did Cc1nc2c3cnn(-c4ccccc4)c3ncn2n1 do in these assays?
TNAP inh noacc: 54.0*; PMI act hi M6P: 1; TNAP act hiacc: 1; TNAP inh hiacc: -1.9; PMI activator: 1

What do the screens show for `CC(=O)/C(=N/Nc1ccccc1)N1CCOCC1`?
TNAP inh noacc: -12.0; PMI act hi M6P: 1; TNAP act hiacc: 1; TNAP inh hiacc: -1.5; PMI activator: 0.9

How did O=C(/C=C1\NCC2c3ccccc3CCN2C1=O)c1ccccc1 (stereo unspecified) do in these assays?
TNAP inh noacc: -2.0; PMI act hi M6P: 2.6*; TNAP act hiacc: 0.9; TNAP inh hiacc: 5.1; PMI activator: 1.7

How did Cc1ccc(-n2ncc3c2ncn2c(C)nnc32)cc1C do in these assays?
TNAP inh noacc: 83.5*; PMI act hi M6P: 1.1; TNAP act hiacc: 1; TNAP inh hiacc: -0.2; PMI activator: 1.1

Results for CCOC(=O)C1=C2NC(=O)c3ccccc3N2C(=O)C1 ?
TNAP inh noacc: -9.4; PMI act hi M6P: 2*; TNAP act hiacc: 1; TNAP inh hiacc: 1.0; PMI activator: 1.6

What do the screens show for `O=C(NN=C1CCCCCCCCCCC1)c1ccncc1`?
TNAP inh noacc: 1.9; PMI act hi M6P: 1.2; TNAP act hiacc: 1.1; TNAP inh hiacc: -7.7; PMI activator: 1.4

How did O=c1c(/C=N/Nc2ccccc2)c(Sc2nnnn2-c2ccccc2)nc2ccccn12 do in these assays?
TNAP inh noacc: 24.6; PMI act hi M6P: 2*; TNAP act hiacc: 0.9; TNAP inh hiacc: 13.6; PMI activator: 1.4

What do the screens show for `CC(C)(C)NC(=O)Cn1c(=O)c(=O)n(Cc2ccccc2)c2ccc(Cl)cc21`?
TNAP inh noacc: -9.7; PMI act hi M6P: 1.1; TNAP act hiacc: 0.9; TNAP inh hiacc: 11.6; PMI activator: 1
